Measurements published in ChEMBL document CHEMBL3352718, “CB2-selective cannabinoid receptor ligands: synthesis, pharmacological evaluation, and molecular modeling investigation of 1,8-Naphthyridin-2(1H)-one-3-carboxamides” (J Med Chem, 2014).

Target: Cannabinoid receptor 1 (Homo sapiens, UniProt P21554)
Test: Displacement of [3H]CP-55,940 from human recombinant CB1R expressed in HEK-293 cells after 90 mins by liquid scintillation counting
Parameters: species or system HEK293
Conditions: not given

Cannabinoid receptor 1, sequence (P21554 whole entry): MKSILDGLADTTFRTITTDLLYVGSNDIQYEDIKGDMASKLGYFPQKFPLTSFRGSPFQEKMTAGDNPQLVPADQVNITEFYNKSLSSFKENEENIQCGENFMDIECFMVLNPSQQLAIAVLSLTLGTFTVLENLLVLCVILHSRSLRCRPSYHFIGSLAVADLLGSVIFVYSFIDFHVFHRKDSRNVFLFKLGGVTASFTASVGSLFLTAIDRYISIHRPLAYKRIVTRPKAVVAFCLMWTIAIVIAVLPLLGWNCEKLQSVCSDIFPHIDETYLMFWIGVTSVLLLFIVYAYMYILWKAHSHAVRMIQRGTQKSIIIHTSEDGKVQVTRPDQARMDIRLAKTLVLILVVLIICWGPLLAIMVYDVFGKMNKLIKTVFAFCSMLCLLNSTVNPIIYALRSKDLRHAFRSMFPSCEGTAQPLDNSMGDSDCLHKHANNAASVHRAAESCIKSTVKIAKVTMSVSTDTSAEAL

Compound	Ki [nM]
C[C@H]1CC[C@@H](NC(=O)c2cc3cc(-c4cccs4)cnc3n(Cc3ccc(F)cc3)c2=O)CC1	472
CCOC(=O)CCCn1c(=O)c(C(=O)NC2CCC(C)CC2)cc2cccnc21 (stereo unspecified)	> 10000
CC1CCC(NC(=O)c2cc3cccnc3n(CCO)c2=O)CC1 (stereo unspecified)	> 10000
CC1CCC(NC(=O)c2cc3cccnc3n(CCCC(=O)O)c2=O)CC1 (stereo unspecified)	> 10000
CC1CCC(NC(=O)c2cc3cccnc3n(CCCCF)c2=O)CC1 (stereo unspecified)	1010
CC1CCC(NC(=O)c2cc3cccnc3n(CCCCCF)c2=O)CC1 (stereo unspecified)	22.6
CC1CCC(NC(=O)c2cc3cccnc3n(CCCO)c2=O)CC1 (stereo unspecified)	> 10000
CC1CCC(NC(=O)c2cc3cccnc3n(CCCCO)c2=O)CC1 (stereo unspecified)	> 10000
C[C@H]1CC[C@H](NC(=O)c2cc3cc(-c4cccs4)cnc3n(Cc3ccc(F)cc3)c2=O)CC1	430
CCCCn1c(=O)c(C(=O)NC2CCC(C)CC2)cc2cccnc21 (stereo unspecified)	2310
CC1CCC(NC(=O)c2cc3cccnc3n(CCCCCCF)c2=O)CC1 (stereo unspecified)	35.7
CC1CCC(NC(=O)c2cc3cc(-c4ccco4)cnc3n(CCN3CCOCC3)c2=O)CC1 (stereo unspecified)	52.9
COc1ccc(-c2cnc3c(c2)cc(C(=O)NC2CCC(C)CC2)c(=O)n3CCN2CCOCC2)cc1 (stereo unspecified)	> 10000
CCCCCn1c(=O)c(C(=O)NC2CCC(C)CC2)cc2cccnc21 (stereo unspecified)	908
C[C@H]1CC[C@@H](NC(=O)c2cc3cc(-c4ccco4)cnc3n(Cc3ccc(F)cc3)c2=O)CC1	4060
CC1CCC(NC(=O)c2cc3cccnc3n(CCC(=O)O)c2=O)CC1 (stereo unspecified)	> 10000
COc1ccc(-c2cnc3c(c2)cc(C(=O)NC2CCC(C)CC2)c(=O)n3Cc2ccc(F)cc2)cc1 (stereo unspecified)	3260

Target: T1, Cannabinoid receptor 2 (Homo sapiens, UniProt P34972)
Test: Antagonist activity at human recombinant CB2R expressed in WIN-55212-stimulated U2OS cells assessed as increase in forskolin-mediated cAMP level after 30 mins by time-resolved fluorescence assay
Assay type: functional, cell-based
Conditions: u2os

T1 sequence (P34972 whole entry): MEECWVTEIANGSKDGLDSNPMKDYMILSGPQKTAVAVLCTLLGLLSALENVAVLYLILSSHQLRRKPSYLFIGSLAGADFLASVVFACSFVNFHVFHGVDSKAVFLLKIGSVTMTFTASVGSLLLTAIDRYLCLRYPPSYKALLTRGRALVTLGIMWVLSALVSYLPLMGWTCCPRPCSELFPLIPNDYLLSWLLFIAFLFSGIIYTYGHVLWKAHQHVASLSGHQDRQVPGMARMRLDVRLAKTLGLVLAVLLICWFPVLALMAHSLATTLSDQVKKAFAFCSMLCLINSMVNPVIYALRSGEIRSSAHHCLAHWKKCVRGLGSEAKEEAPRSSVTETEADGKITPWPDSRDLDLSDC

Compound	IC50
COc1ccc(-c2cnc3c(c2)cc(C(=O)NC2CCC(C)CC2)c(=O)n3CCN2CCOCC2)cc1 (stereo unspecified)	ND(Insoluble)

Target: T1, Cannabinoid receptor 2
Test: Displacement of [3H]CP-55,940 from human recombinant CB2R expressed in HEK-293 cells after 90 mins by liquid scintillation counting
Parameters: species or system HEK293
Conditions: not given

Compound	Ki [nM]	IC50 [nM]
C[C@H]1CC[C@@H](NC(=O)c2cc3cc(-c4cccs4)cnc3n(Cc3ccc(F)cc3)c2=O)CC1	0.96	
CCOC(=O)CCCn1c(=O)c(C(=O)NC2CCC(C)CC2)cc2cccnc21 (stereo unspecified)	62.6	
CC1CCC(NC(=O)c2cc3cccnc3n(CCO)c2=O)CC1 (stereo unspecified)	2100	
CC1CCC(NC(=O)c2cc3cccnc3n(CCCC(=O)O)c2=O)CC1 (stereo unspecified)	2470	
CC1CCC(NC(=O)c2cc3cccnc3n(CCCCF)c2=O)CC1 (stereo unspecified)	1.36	5.35
CC1CCC(NC(=O)c2cc3cccnc3n(CCCCCF)c2=O)CC1 (stereo unspecified)	0.56	
CC1CCC(NC(=O)c2cc3cccnc3n(CCCO)c2=O)CC1 (stereo unspecified)	129	
CC1CCC(NC(=O)c2cc3cccnc3n(CCCCO)c2=O)CC1 (stereo unspecified)	53.3	210
C[C@H]1CC[C@H](NC(=O)c2cc3cc(-c4cccs4)cnc3n(Cc3ccc(F)cc3)c2=O)CC1	65.6	
CCCCn1c(=O)c(C(=O)NC2CCC(C)CC2)cc2cccnc21 (stereo unspecified)	3.9	
CC1CCC(NC(=O)c2cc3cccnc3n(CCCCCCF)c2=O)CC1 (stereo unspecified)	1.46	
CC1CCC(NC(=O)c2cc3cc(-c4ccco4)cnc3n(CCN3CCOCC3)c2=O)CC1 (stereo unspecified)	0.35	
COc1ccc(-c2cnc3c(c2)cc(C(=O)NC2CCC(C)CC2)c(=O)n3CCN2CCOCC2)cc1 (stereo unspecified)	1.47	
CCCCCn1c(=O)c(C(=O)NC2CCC(C)CC2)cc2cccnc21 (stereo unspecified)	2.82	
C[C@H]1CC[C@@H](NC(=O)c2cc3cc(-c4ccco4)cnc3n(Cc3ccc(F)cc3)c2=O)CC1	0.27	
CC1CCC(NC(=O)c2cc3cccnc3n(CCC(=O)O)c2=O)CC1 (stereo unspecified)	1390	
COc1ccc(-c2cnc3c(c2)cc(C(=O)NC2CCC(C)CC2)c(=O)n3Cc2ccc(F)cc2)cc1 (stereo unspecified)	3.83	

Target: T1, Cannabinoid receptor 2
Test: Agonist activity at human recombinant CB2R expressed in U2OS cells assessed as beta-arrestin-GFP binding to receptor […] by fluorescent microscopy
Assay type: cell-based
Conditions: not given

Compound	EC50 [nM]
CC1CCC(NC(=O)c2cc3cccnc3n(CCCCF)c2=O)CC1 (stereo unspecified)	21.8
CC1CCC(NC(=O)c2cc3cccnc3n(CCCCO)c2=O)CC1 (stereo unspecified)	23.7

Target: T1, Cannabinoid receptor 2
Test: Agonist activity at human recombinant CB2R expressed in […] U2OS cells assessed as reduction in forskolin-mediated cAMP level after 30 mins by time-resolved fluorescence assay
Assay type: functional, cell-based
Conditions: not given
Summary of the method: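 hCB2R-expressing U2OS cells in HBSS stimulation buffer with 0.1% BSA, 0.5 mM IBMX and 5 mM HEPES, pH 7.4, at 3000 cells/well. Cells treated with forskolin (10 μM final) and various ligand concentrations for 30 min at room temperature. cAMP measured by LANCE TR-FRET (Eu-cAMP tracer plus ULight antibody, 1 h in the dark, 615/665 nm) against a cAMP standard curve. Three experiments in triplicate.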

Compound	EC50 [nM]
CC1CCC(NC(=O)c2cc3cccnc3n(CCCCF)c2=O)CC1 (stereo unspecified)	20.6

Test system: HEK293
Test: Selectivity ratio of Ki for human recombinant CB1R expressed in HEK-293 cells to Ki for human recombinant CB2R expressed in HEK-293 cells
Assay type: cell-based
Conditions: not given

Compound	Ratio Ki
C[C@H]1CC[C@@H](NC(=O)c2cc3cc(-c4cccs4)cnc3n(Cc3ccc(F)cc3)c2=O)CC1	491
CC1CCC(NC(=O)c2cc3cccnc3n(CCCCF)c2=O)CC1 (stereo unspecified)	743
CC1CCC(NC(=O)c2cc3cccnc3n(CCCCCF)c2=O)CC1 (stereo unspecified)	40.3
C[C@H]1CC[C@H](NC(=O)c2cc3cc(-c4cccs4)cnc3n(Cc3ccc(F)cc3)c2=O)CC1	6.5
CCCCn1c(=O)c(C(=O)NC2CCC(C)CC2)cc2cccnc21 (stereo unspecified)	593
CC1CCC(NC(=O)c2cc3cccnc3n(CCCCCCF)c2=O)CC1 (stereo unspecified)	24.4
CC1CCC(NC(=O)c2cc3cc(-c4ccco4)cnc3n(CCN3CCOCC3)c2=O)CC1 (stereo unspecified)	151
CCCCCn1c(=O)c(C(=O)NC2CCC(C)CC2)cc2cccnc21 (stereo unspecified)	322
C[C@H]1CC[C@@H](NC(=O)c2cc3cc(-c4ccco4)cnc3n(Cc3ccc(F)cc3)c2=O)CC1	15000
COc1ccc(-c2cnc3c(c2)cc(C(=O)NC2CCC(C)CC2)c(=O)n3Cc2ccc(F)cc2)cc1 (stereo unspecified)	851

Target: T1, Cannabinoid receptor 2
Test: Antagonist activity at human recombinant CB2R expressed in U2OS cells assessed as inhibition of WIN-55212-induced beta-arrestin-GFP binding to receptor preincubated for 15 mins by fluorescent microscopy
Assay type: cell-based
Conditions: not given
Summary of the method: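 Same βarr2-GFP redistribution set-up in hCB2R U2OS cells on coverslips. […] Fixed in 4% paraformaldehyde, imaged by fluorescence microscopy. […] Three experiments in duplicate.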

Compound	IC50 [nM]
COc1ccc(-c2cnc3c(c2)cc(C(=O)NC2CCC(C)CC2)c(=O)n3CCN2CCOCC2)cc1 (stereo unspecified)	54
